Screens as filed in PubChem.
In the library only some 4.6% were active in any assay of this set; here they are far more common.
OX1R antag-1: blocks the human orexin 1 receptor; O43613; OX1R-expressing cells, FRET antagonist read-out; 1.8% of 330,000 active; inhibition, % at 6.6 µM; in the data active means inhibition mostly above about 38%, no sharp cut-off; inactive means mostly below about 40%
Target sequence (O43613 whole entry, looked up): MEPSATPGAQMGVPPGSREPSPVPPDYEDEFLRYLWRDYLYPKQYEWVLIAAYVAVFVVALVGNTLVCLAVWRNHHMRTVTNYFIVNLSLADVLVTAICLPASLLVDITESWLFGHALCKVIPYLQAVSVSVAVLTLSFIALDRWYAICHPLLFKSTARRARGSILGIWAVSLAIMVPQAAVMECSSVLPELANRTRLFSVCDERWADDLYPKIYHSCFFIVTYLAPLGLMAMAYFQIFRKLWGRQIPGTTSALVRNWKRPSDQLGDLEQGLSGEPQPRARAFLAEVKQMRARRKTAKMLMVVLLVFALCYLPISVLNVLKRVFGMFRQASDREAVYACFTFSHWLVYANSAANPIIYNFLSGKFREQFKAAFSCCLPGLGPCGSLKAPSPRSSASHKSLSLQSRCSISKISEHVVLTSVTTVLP
TAAR1 ag: agonists of human TAAR1; CHO RD-HGA16 TAAR1, Fluo-8 calcium fluorescence; vehicle wells 0%, saturating PEA agonist 100%; activation, % at 3 µM; 0.99% of 360,000 active;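 active means activation above the mean activation of all test compounds in the run plus 3 SD, cut at about 38% in these data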
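Repeats: no replicates (n 1) | Material: CHO-derived RD-HGA16 cells with stable Gα16 and human TAAR1 | Technique: Kinetic Fluo-8 calcium fluorescence | Schedule: 17-24 h seeding, 75 min 37 °C dye, 30 min RT | Evaluation: % activation from peak over basal fluorescence ratio, DMSO-to-PEA scaled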
OX1R antag-2: human HCRTR1 antagonism | O43613 | CHO/OX1R cells, Fluo-8 calcium fluorescence, orexin A | inhibition, % at 5 µM | 0.43% of 330,000 active | AID 434989;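 active means inhibition above its plate's threshold, mean inhibition of all tested compounds on the plate plus 3 SD, cut at about 37% in these data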
TAAR1 antagonist: antagonists of human TAAR1; 1.5% of 360,000 active; CHO RD-HGA16 TAAR1, Fluo-8 calcium fluorescence, antagonist; Q96RJ0; inhibition, % at 3 µM; AID 624466;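 active means inhibition above a per-plate cutoff, the mean inhibition of test compounds on that plate plus 3 SD, cut at about 49% in these data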
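System: CHO RD-HGA16 cells bearing hTAAR1. Reagent: EC80 β-phenethylamine stimulus. Schedule: seeding 17-24 h prior, 75-min 37 °C, 30-min RT dye loading. Signal: Fluo-8 intracellular calcium dye fluorescence, real-time kinetic reads. Read-out: % inhibition from peak post-agonist over basal fluorescence ratio. Benchmarks: vehicle wells and EC80 agonist wells. Replicates: n of 1.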
CHO parental Ca: signal in parental CHO cells, OX1R antagonist counter-screen; parental CHO-K1, ATP-induced calcium, Fluo-8 fluorescence; 0.63% of 330,000 active; inhibition, % at 5.6 µM; AID 463079;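 active means inhibition above that plate's mean sample inhibition plus 3 SD, cut at about 26% in these data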
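Assay system – parental CHO cells · Reagent – ATP stimulus · Detection – intracellular calcium via Fluo-8 no-wash fluorescent dye · Evaluation – percent inhibition of ATP-evoked calcium rise, normalized to controls · Controls – ATP wells versus no-ATP DMSO wells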
GPR7 antag: antagonists of human GPR7 (neuropeptides B/W receptor 1) | P48145 | GPR7-expressing cells, fluorescence antagonist assay | inhibition, % at 4.4 µM | 1.1% of 290,000 active; in the data active means inhibition above about 16%, passing the limit was not always enough;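 further: cells stimulated with the agonist NPW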
Target sequence (P48145 whole entry, looked up): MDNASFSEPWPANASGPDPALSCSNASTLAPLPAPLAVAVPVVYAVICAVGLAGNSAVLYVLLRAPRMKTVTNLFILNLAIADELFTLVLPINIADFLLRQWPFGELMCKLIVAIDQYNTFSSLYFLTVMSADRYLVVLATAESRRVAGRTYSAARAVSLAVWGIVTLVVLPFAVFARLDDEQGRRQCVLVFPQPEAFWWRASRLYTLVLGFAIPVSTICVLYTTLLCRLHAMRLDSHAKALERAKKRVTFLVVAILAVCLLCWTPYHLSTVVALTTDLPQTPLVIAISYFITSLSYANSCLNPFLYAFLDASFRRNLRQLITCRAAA
OX1R HTRF confirm: OX1R (human) antagonism, HTRF confirmed | 49% of 1,800 active | OX1R-expressing cells, HTRF antagonist assay | shares compounds with OX1R antag-1 | inhibition, % at 6.6 µM; in the data active means inhibition above about 55%;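 further: CHO cells expressing OX1R stimulated with orexin A at about EC80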
CHO-K1 HTRF cnt: counter-screen for OX1R antagonists: effect in parental CHO-K1 cells; shares compounds with OX1R antag-1; HTRF counterscreen; inhibition, % at 6.6 µM; 48% of 1,800 active; in the data active means inhibition above about 17%
Large screens that a line does not name were inactive (follow-up assays come after a bar, where shown).

O=c1c[n+]([O-])c2ccccc2n1OCc1ccccn1	OX1R antag-1 129 | OX1R HTRF confirm inactive | CHO-K1 HTRF cnt 55
Cc1cc(C)cc(Cn2c3ccc(NC(=O)NCc4ccc(F)cc4)cc3c(=O)n2C)c1	none (no result: OX1R antag-1, OX1R antag-2, CHO parental Ca, GPR7 antag)
NC(=O)c1ccccc1OCc1cccc2ccccc12	none
O=C(CCS(=O)(=O)c1cccc2nonc12)N1CC(=O)N(CCc2ccccc2)C(=O)C1	none
CC(=O)Nc1ccc(S(=O)(=O)/N=C2\C(=O)c3ccccc3C([O-])=C2n2cc[n+](-c3ccccn3)c2)cc1	OX1R antag-1 143.8 | OX1R HTRF confirm inactive | CHO-K1 HTRF cnt 38.3
CCCCNC(=O)c1ccc(N2CCOCC2)c(NS(=O)(=O)c2ccc(OC)cc2)c1	none
COC(=O)[C@]12CCCCC=C1N(Cc1ccc(Cl)cc1Cl)C(=O)[C@H](CC(=O)NCc1cccs1)C2	none (no result: OX1R antag-1, OX1R antag-2, CHO parental Ca, GPR7 antag)
CNC(=O)c1c(NC(=O)c2ccco2)sc2c1CCC2	OX1R antag-1 78.1 | OX1R HTRF confirm inactive | CHO-K1 HTRF cnt inactive
N#CC1=C(N)Oc2c(ccc3cccnc23)C1c1cccnc1 (centres undefined)	OX1R antag-1 96 | OX1R HTRF confirm inactive | CHO-K1 HTRF cnt inactive
CCCCn1c(N)c(N(CCOC)C(=O)C2CC(=O)N(c3ccc(CC)cc3)C2)c(=O)[nH]c1=O (centres undefined)	none (no result: GPR7 antag)
Cc1cc(C)nc(Nc2n[nH]c(-c3cccc4ccccc34)n2)n1	OX1R antag-1 79.6 | OX1R HTRF confirm 60.4 | CHO-K1 HTRF cnt inactive
O=C1NC(Cc2ccccc2)c2nc3ccc(Cl)cc3c(=O)n2-c2cc3ccccc3cc21 (centres undefined)	none (no result: OX1R antag-1, OX1R antag-2, CHO parental Ca, GPR7 antag)
CCn1c(/C=C2/C(=O)N(C)c3ccccc32)nc2ccccc2c1=O	OX1R antag-1 85.9 | OX1R HTRF confirm inactive | CHO-K1 HTRF cnt inactive
CCOC(=O)CCn1cnc2ccc([N+](=O)[O-])cc2c1=O	none
CCOC(=O)N/N=C(/C)c1ccc([N+](=O)[O-])o1	OX1R antag-1 93 | OX1R HTRF confirm inactive | CHO-K1 HTRF cnt 77
COc1cc(C(=O)NC2CCN(Cc3ccccc3)CC2)cc(Cl)c1OC	none
O=C(NCCO)C1CCN(C(=O)c2ccc(-c3ccccc3)cc2)CC1	none
CCNC(=O)OCC12CC3CC(CC(C3)C1)C2	none
COc1ccc(C(C(=O)NC2CCCC2)N(CCCO)C(=O)c2snc(C(N)=O)c2N)cc1 (centres undefined)	OX1R antag-1 121.0 | OX1R HTRF confirm inactive | CHO-K1 HTRF cnt inactive
c1cncc(-c2nc(NCC3COc4ccccc4O3)c3ccccc3n2)c1 (centres undefined)	OX1R antag-1 94.9, TAAR1 antagonist 54.2 | OX1R HTRF confirm 55.5 | CHO-K1 HTRF cnt inactive
CN(C)C(=O)c1ccc2c(c1[N+](=O)[O-])C(=O)c1ccccc1C2=O	OX1R antag-1 92.6 | OX1R HTRF confirm 57.8 | CHO-K1 HTRF cnt 55.2
CSc1nc2ccc(NC(=O)c3cc4ccccc4o3)cc2s1	OX1R antag-1 83.7 | OX1R HTRF confirm 91.0 | CHO-K1 HTRF cnt inactive
COc1cccc(C=C(C(C)=O)C(=O)c2ccccc2)c1	none (no result: OX1R antag-1, OX1R antag-2, CHO parental Ca, GPR7 antag)
Cn1cc([N+](=O)[O-])cc1-c1nc2ccccc2n1C	none
CCCc1nnc(N2C(=O)c3cccc4cccc(c34)C2=O)s1	OX1R antag-1 103 | OX1R HTRF confirm inactive | CHO-K1 HTRF cnt 37
CCOc1ccc(S(=O)(=O)Nc2cccc(C(=O)N(C)CC(=O)Nc3cccc(OC)c3)c2)cc1	none (no result: GPR7 antag)
O=C(CCS(=O)(=O)c1cccc2nonc12)N1CCOCC1	OX1R antag-1 99.0 | OX1R HTRF confirm inactive | CHO-K1 HTRF cnt 69.2
CCOc1cc(N2CCOCC2)c(OCC)cc1NC(=O)c1c(-c2ccccc2Cl)noc1C	none
CN(C)/C=C1/Oc2c(ccc3ccccc23)C1=O	OX1R antag-1 88 | OX1R HTRF confirm 85 | CHO-K1 HTRF cnt inactive
O=C(N/N=C/c1ccc(Br)o1)c1cc([N+](=O)[O-])cc([N+](=O)[O-])c1	OX1R antag-1 81 | OX1R HTRF confirm inactive | CHO-K1 HTRF cnt 56
CCOC(=O)N(C)OC(=O)Nc1ccc(Cl)c(Cl)c1	none
Cn1cc(S(=O)(=O)N2CCc3ccccc32)cc1C(=O)Nc1ccc(Cl)cc1	none
CN(C)CCCNc1ccc(S(N)(=O)=O)cc1[N+](=O)[O-]	OX1R antag-1 122 | OX1R HTRF confirm inactive | CHO-K1 HTRF cnt 55
O=C(COC(=O)c1cc(-c2ccncc2)nc2ccccc12)Nc1ccc2c(c1)OCO2	OX1R antag-1 152.4 (no result: TAAR1 ag, TAAR1 antagonist) | OX1R HTRF confirm inactive | CHO-K1 HTRF cnt 24.3
CC(C)(C)c1csc(NC(=O)CSc2nc3ccccc3c(=O)[nH]2)n1	none
COc1ccc(N(CC(=O)NCCSCc2ccco2)S(=O)(=O)c2ccccc2)cc1OC	none
N#C/C(=C/c1ccc(CNS(=O)(=O)c2ccccc2)o1)C(=O)NCc1ccccc1	none
Cc1ccc(CN2[C@@H]3c4ccccc4C[C@@H]3OCCS2(=O)=O)cc1	none
COc1cc2sc3ccc(-c4ccc(N(C)C)nc4)cc3c(=O)c2cc1OC	OX1R antag-1 80 (no result: GPR7 antag) | OX1R HTRF confirm 65 | CHO-K1 HTRF cnt inactive
O=[N+]([O-])c1cccc2c(N3CCCC3)ccnc12	OX1R antag-1 131.6 | OX1R HTRF confirm 61.2 | CHO-K1 HTRF cnt 101.1
O=C(Oc1ccc(Br)cc1C(=S)N1CCCCC1)c1cc([N+](=O)[O-])cc([N+](=O)[O-])c1	OX1R antag-1 130.2 (no result: TAAR1 ag, TAAR1 antagonist) | OX1R HTRF confirm 73.3 | CHO-K1 HTRF cnt 69.7
COc1ccc(NC(=O)c2ccc(-n3c(C)ccc3C)cc2)c(OC)c1	none
O=C(Cn1cc2c(n1)CCCC2)Nc1ccccc1Cl	none
CC(C)Sc1nnc(-c2ccc(S(=O)(=O)N3CCOCC3)cc2)n1C	none
Cc1ccc2nc3c(cc(C(=O)NCCCn4ccnc4)n3C)c(=O)n2c1	OX1R antag-1 80 | OX1R HTRF confirm inactive | CHO-K1 HTRF cnt 30
Cc1nc2ccc(NC(=O)c3ccc(Cl)c(NC(=O)c4cccs4)c3)cc2s1	OX1R antag-1 81.5 | OX1R HTRF confirm inactive | CHO-K1 HTRF cnt inactive
Cc1ccn2cc(-c3cccc(NC(=O)c4ccccc4)c3)nc2c1	OX1R antag-1 78 | OX1R HTRF confirm 62 | CHO-K1 HTRF cnt inactive
O=C(Cn1c2c(sc1=O)C1c3ccccc3OCC1CS2)Nc1ccc(Cl)cc1 (centres undefined)	none
COc1ccc(C(=O)NCCNc2nc3c(C)cccc3cc2C#N)cc1OC	OX1R antag-1 90.0 | OX1R HTRF confirm 87.4 | CHO-K1 HTRF cnt inactive
N#C/C(=C\Nc1ccc2c(c1)OCCO2)C(=O)NCc1ccco1	none
S=c1[nH]nc(Cc2sc(-c3ccccc3)nc2-c2ccccc2)o1	OX1R antag-1 78 | OX1R HTRF confirm inactive | CHO-K1 HTRF cnt 22
